Experimental data as given in ChEMBL document CHEMBL1140231, “Design, synthesis, and evaluation of tricyclic, conformationally constrained small-molecule mimetics of second mitochondria-derived activator of caspases” (J Med Chem, 2008).
Activity calls are given as the source filed them. No cut-off for these calls is given here.

What was measured:
[1] = test system: MDA-MB-231; test: Growth inhibition of human MDA-MB-231 cells after 4 days by WST8 assay; settings: MDA-MB-231, 96 h
[2] = test system: MDA-MB-231; test: Induction of cell death in human MDA-MB-231 cells after 48 hrs by trypan blue assay; type: functional, cell-based
Procedure, shortened: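 MDA-MB-231 breast cancer cells exposed to a range of compound concentrations for 48 hours; viability scored by trypan blue exclusion; percent dead cells reported.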

[3] = test system: MDA-MB-231; test: Induction of cell death in human MDA-MB-231 cells at 1 uM after 48 hrs by trypan blue assay; type: functional
Procedure, shortened: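 MDA-MB-231 breast cancer cells exposed to compound for 48 hours. Viability scored by trypan blue exclusion. Read-out is percentage of cells dead.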

[4] = test system: MDA-MB-231; test: Induction of degradation of cIAP1 in human MDA-MB-231 cells after 24 hrs by Western blot analysis; type: functional, cell-based
Procedure, shortened: (§1)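 MDA-MB-231 breast cancer cells exposed to a range of concentrations for 24 hours; lysate proteins probed by Western blot with specific antibodies against cIAP-1, caspase-8, and pro- and cleaved PARP.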

[5] = test system: MDA-MB-231; test: Induction of caspase 8 processing in human MDA-MB-231 cells within 24 hrs by Western blot analysis; type: functional, cell-based; procedure, shortened: as §1
[6] = test system: MDA-MB-231; test: Induction of poly(ADP-ribose) polymerase cleavage in human MDA-MB-231 cells within 24 hrs by Western blot analysis; type: functional, cell-based; procedure, shortened: as §1
[7] = test system: MDA-MB-231; test: Induction of degradation of cIAP1 in human MDA-MB-231 cells upto 100 nM after 24 hrs by Western blot analysis; type: functional, cell-based; procedure, shortened: as §1

Row | Compound | IC50 [1] [nM] | Activity [2] | Activity [3] [%] | Activity [4] | Activity [5] | Activity [6] | Activity [7]
1 | CN[C@@H](C)C(=O)N[C@H]1Cc2ccccc2[C@H]2CCC[C@@H](C(=O)NC(c3ccccc3)c3ccccc3)N2C1=O | 1370 | Dose-dependent effect | <20 | Active | – | – | –
2 | CN[C@@H](C)C(=O)N[C@H]1Cc2ccccc2[C@H]2CC[C@@H](C(=O)N[C@@H]3CCCc4ccccc43)N2C1=O | – | Dose-dependent effect | 75 | Active | Dose-dependent effect | Dose-dependent effect | Active
3 | CN[C@@H](C)C(=O)N[C@H]1Cc2ccccc2[C@H]2CC[C@@H](C(=O)NC(c3ccccc3)c3ccccc3)N2C1=O | – | Dose-dependent effect | – | Active | – | – | –
